Measured values published in ChEMBL document CHEMBL5512679, “In Silico Assisted Identification, Synthesis, and In Vitro Pharmacological Characterization of Potent and Selective Blockers of the Epilepsy-Associated KCNT1 Channel” (J Med Chem, 2024).
pIC50: −log10 of the molar value. Blank lines part the entries; values can stand above or below the compound they belong to.

Key:
hERG (KCNH2) [1] = target: T1, hERG (KCNH2) (Homo sapiens, UniProt Q12809); assay: Inhibition of hERG expressed in HEK293 cells at 10 uM by whole-cell patch clamp electrophysiology method relative to control; format: toxicity, cell-based; settings: HEK293 cells that express hERG
hERG (KCNH2) [2] = target: T1, hERG (KCNH2); assay: Inhibition of hERG expressed in HEK293 cells at 10 uM by thallium flux assay relative to control; settings: HEK293 cells that express hERG
[3] = Stability in human plasma assessed as compound remaining incubated upto 120 mins […] by LC-MS analysis; format: ADME, cell-free; settings: read-out: Stability
Method in brief: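 Human plasma prewarmed to 37 °C and centrifuged; compound added at 37 °C. Samples taken at 0, 30, 60, 90 and 120 min, quenched into ice-cold methanol with internal standard, and measured by LC-MS as % remaining relative to 0 min. Duplicates; procaine as control.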

[4] = target: Voltage-gated inwardly rectifying potassium channel KCNH2 (Homo sapiens, UniProt Q12809); assay: Inhibition of hERG transiently transfected in CHO cells at 10 uM at -100 mV holding potential by whole-cell patch clamp electrophysiology method; format: toxicity, cell-based
Method in brief: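 hERG transiently expressed in CHO cells (eGFP co-transfection marker) and recorded by whole-cell patch clamp at 20–22 °C, 24 h post-transfection. […] Pipette (mM): 140 KCl, 2 MgCl2, 10 EGTA, 10 HEPES, 5 Mg-ATP. Protocol: 1 s steps from −80 to +60 mV, then 140 ms at −100 mV. Tail current at −100 mV read as I_drug/I_CTL with 10 μM drug; ≥3 cells.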

[5] = target: T2, Potassium channel subfamily T member 1 (Homo sapiens, UniProt Q5JUK3); assay: Inhibition of human KCNT1 (98 to 354 residues) expressed in CHO cells assessed as reduction in thallium fluorescent signal incubated for 15 mins followed by LOX addition measured after 15 mins by FluxOR green dye based fluorescence analysis; format: cell-based
T2 sequence (Q5JUK3 whole entry): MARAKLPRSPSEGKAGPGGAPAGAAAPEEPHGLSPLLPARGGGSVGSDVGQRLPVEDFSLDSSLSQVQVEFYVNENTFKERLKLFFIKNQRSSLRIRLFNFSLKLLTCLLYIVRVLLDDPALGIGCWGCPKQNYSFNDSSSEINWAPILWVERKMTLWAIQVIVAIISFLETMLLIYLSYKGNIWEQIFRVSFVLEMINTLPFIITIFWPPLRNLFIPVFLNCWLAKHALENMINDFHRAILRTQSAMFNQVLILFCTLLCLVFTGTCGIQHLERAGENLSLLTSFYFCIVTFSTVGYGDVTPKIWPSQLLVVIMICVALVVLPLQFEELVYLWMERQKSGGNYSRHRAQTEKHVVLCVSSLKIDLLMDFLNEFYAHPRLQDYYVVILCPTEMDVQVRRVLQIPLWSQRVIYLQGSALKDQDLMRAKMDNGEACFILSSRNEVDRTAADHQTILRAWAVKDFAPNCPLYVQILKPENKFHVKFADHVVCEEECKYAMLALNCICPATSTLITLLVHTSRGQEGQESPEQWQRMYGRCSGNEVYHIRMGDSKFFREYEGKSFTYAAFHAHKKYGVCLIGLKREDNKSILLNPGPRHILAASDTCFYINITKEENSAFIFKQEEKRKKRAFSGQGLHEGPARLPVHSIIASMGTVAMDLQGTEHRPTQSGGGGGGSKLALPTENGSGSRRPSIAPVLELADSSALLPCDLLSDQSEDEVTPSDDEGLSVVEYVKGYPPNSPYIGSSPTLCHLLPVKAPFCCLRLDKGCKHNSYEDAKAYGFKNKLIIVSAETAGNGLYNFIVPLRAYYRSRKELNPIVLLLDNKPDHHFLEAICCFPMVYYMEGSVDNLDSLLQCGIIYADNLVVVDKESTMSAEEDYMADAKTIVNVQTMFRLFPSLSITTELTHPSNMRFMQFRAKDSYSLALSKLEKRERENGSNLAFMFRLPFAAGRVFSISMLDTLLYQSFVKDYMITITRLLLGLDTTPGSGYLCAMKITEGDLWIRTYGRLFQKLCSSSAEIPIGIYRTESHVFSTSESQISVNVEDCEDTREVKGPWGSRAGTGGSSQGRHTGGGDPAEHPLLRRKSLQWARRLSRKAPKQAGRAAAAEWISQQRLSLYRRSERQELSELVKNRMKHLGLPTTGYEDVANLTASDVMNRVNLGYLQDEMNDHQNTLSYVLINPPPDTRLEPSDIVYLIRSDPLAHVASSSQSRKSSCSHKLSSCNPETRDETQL

hERG (KCNH2) [6] = target: T1, hERG (KCNH2); assay: Inhibition of hERG transiently transfected in CHO cells at 10 uM at -100 mV holding potential by whole-cell patch clamp electrophysiology method relative to control; format: toxicity, cell-based; settings: CHO cells transiently transfected with hERG
[7] = Intrinsic clearance in human liver microsomes incubated upto 60 mins in presence of NADPH and UDPGA by LC-MS analysis; format: ADME, Microsome; settings: read-out: CLH
[8] = Plasma protein binding in human at 10 uM incubated for 4 hrs by rapid equilibrium dialysis based LC-MS/MS analysis; format: ADME, cell-free; settings: read-out: PPB
[9] = target: T3, Potassium channel subfamily T member 2 (Homo sapiens, UniProt Q6UVM3); assay: Inhibition of human KCNT2 expressed in HEK cells at +60 mV holding potential by whole-cell patch clamp electrophysiology method; format: cell-based
T3 sequence (Q6UVM3 whole entry): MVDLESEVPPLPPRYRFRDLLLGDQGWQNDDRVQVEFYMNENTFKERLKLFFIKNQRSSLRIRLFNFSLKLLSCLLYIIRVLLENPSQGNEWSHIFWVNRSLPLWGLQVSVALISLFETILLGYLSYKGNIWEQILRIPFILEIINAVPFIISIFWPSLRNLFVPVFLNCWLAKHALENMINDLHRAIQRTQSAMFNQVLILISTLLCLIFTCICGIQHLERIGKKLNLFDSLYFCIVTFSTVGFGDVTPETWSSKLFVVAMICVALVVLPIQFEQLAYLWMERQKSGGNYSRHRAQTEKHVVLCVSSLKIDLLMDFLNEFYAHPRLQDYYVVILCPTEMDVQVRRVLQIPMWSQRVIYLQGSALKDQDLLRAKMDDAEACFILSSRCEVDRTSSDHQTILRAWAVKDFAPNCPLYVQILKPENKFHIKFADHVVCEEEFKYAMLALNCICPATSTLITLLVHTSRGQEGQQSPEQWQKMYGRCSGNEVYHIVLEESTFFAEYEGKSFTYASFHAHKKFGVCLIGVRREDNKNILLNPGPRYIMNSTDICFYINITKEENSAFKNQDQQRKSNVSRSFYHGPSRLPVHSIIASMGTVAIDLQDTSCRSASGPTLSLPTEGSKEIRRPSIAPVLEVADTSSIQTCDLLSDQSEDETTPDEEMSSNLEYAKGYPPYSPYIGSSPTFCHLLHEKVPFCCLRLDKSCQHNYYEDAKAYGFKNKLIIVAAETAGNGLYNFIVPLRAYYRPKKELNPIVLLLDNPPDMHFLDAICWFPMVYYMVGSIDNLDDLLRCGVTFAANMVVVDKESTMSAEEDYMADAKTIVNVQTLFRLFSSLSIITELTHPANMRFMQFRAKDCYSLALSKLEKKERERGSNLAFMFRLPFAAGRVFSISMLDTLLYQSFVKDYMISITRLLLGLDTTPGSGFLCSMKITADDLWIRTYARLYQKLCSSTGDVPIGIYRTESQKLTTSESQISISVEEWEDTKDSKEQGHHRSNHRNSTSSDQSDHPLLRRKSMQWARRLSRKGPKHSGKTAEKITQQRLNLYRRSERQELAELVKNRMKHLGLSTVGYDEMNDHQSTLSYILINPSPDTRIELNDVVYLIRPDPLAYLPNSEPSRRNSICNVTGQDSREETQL
Method in brief: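 Human KCNT2 transiently expressed in HEK cells and recorded by whole-cell patch clamp at 20–22 °C, 24 h after transfection. Pipette (mM): 130 KCl, 10 NaCl, 10 HEPES, 5 EGTA, pH 7.3–7.4, with ATP omitted. Each cell received one perfused concentration; DMSO ≤0.3%. Current at the end of the depolarizing pulse was normalized and fitted to a binding isotherm with Hill coefficient; ≥6 determinations per point, mean ± SEM.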

Chain of Voltage-gated inwardly rectifying potassium channel KCNH2 (Q12809 whole entry): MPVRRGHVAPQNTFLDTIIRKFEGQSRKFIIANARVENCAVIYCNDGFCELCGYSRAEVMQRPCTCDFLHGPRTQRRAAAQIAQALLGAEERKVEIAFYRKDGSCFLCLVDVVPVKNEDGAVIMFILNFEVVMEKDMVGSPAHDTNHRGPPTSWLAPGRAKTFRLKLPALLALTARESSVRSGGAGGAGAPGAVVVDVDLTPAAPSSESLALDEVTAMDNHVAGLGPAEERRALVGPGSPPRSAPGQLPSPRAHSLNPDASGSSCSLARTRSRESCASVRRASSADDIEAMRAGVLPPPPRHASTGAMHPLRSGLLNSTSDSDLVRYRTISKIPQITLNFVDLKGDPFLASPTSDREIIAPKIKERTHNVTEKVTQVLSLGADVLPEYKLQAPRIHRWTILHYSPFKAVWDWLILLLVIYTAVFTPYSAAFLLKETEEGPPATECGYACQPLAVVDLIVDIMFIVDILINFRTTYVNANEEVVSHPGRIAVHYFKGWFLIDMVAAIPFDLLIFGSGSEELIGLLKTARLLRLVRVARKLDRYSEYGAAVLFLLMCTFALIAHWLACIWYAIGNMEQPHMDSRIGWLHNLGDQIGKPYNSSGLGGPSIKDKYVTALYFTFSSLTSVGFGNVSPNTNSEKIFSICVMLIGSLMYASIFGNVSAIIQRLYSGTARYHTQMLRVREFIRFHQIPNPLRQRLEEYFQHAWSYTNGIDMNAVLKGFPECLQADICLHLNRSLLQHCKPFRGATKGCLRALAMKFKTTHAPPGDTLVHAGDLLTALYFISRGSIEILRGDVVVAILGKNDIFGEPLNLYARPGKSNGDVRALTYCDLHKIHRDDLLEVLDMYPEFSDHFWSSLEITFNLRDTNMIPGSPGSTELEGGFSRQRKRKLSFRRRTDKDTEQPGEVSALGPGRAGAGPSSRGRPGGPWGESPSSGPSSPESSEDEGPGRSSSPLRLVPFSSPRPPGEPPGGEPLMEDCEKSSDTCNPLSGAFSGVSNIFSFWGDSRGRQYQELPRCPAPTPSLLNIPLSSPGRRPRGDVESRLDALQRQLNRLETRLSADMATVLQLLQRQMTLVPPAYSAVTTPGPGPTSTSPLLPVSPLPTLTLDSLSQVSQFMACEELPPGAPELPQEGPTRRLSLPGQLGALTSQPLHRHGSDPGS
T1 sequence (Q12809 whole entry): as above

remaining at 2 h [3]: 0%
Structure (SMILES): CCOC(=O)[C@@H]1CS[C@@]2(C(=O)Nc3ccc(Br)cc32)N1C(=O)c1ccc(Cl)cc1
inhibition (INH) [4]: Not Active

CLint scaled [7]: < 80 mL/min/kg | fraction unbound at 4 h, 10 µM [8]: 0.01 | remaining at 2 h [3]: < 80%
Structure (SMILES): O=C(NCc1ccccc1)[C@H](Cc1c[nH]c2ccccc12)NCc1ccc(Oc2ccccc2)cc1
inhibition (INH) [4]: Not Active

CLint scaled [7]: < 1 mL/min/kg | pIC50 [9]: 5.90 | fraction unbound at 4 h, 10 µM [8]: 0.01 | remaining at 2 h [3]: < 80%
Structure (SMILES): O=S(=O)(Nc1ccc2c(c1)CCN2Cc1ccc(C(F)(F)F)cc1C(F)(F)F)C1CCCCC1
inhibition (INH) [4]: Not Active

pIC50 [5]: 5.26
Structure (SMILES): CC(C)(C)CNC(=O)Nc1ccc2c(c1)CCN2Cc1ccc(F)cc1
inhibition at 10 µM (hERG (KCNH2) [6]): 30%

Second part, the compound before the results:

Structure (SMILES): O=C(Nc1cccc(C(F)(F)F)c1)c1ccc2nc(N3C(=O)c4ccccc4C3=O)sc2c1
inhibition at 10 µM (hERG (KCNH2) [1]): 15%

Structure (SMILES): COc1ccc(Cl)cc1NC(=O)CN1CCN(S(=O)(=O)N2CCC(C)CC2)CC1
inhibition at 10 µM (hERG (KCNH2) [2]): 40%

Structure (SMILES): Oc1ccc2ccccc2c1CNCCc1c[nH]c2ccccc12
pIC50 [5]: 5.06 | inhibition at 10 µM (hERG (KCNH2) [6]): 30%

Structure (SMILES): Cc1cc(O)ccc1N/C=C/C(=O)c1ccccc1
inhibition at 10 µM (hERG (KCNH2) [1]): 15%
